Measurements published in article PMC3901018 (Chemical communications (Cambridge, England), 2014).

How the values were obtained:
[1] = tested on: AR (androgen receptor promoter) G4; experiment: FRET G4 stabilisation; format: binding; details: ΔTm at 1 µM; triplicate, Esd ± 0.5 °C
[2] = tested on: Mia-PaCa2 (pancreatic cancer); experiment: 96 hr SRB assay, Mia-PaCa2; format: cell-based; details: Homo sapiens, MIA PaCa-2, 96 h, read-out: IC50, Mia-PaCa2
[3] = tested on: ALT (transformed WI38 lung fibroblast cells); experiment: 96 hr SRB assay, ALT; format: cell-based; details: Homo sapiens, WI-38, 96 h, read-out: IC50, ALT
786-O (renal cancer) = experiment: 96 hr SRB assay, 786-O; format: cell-based; details: Homo sapiens, 786-0, 96 h, read-out: IC50, 786-O
A549 (lung cancer) = experiment: 96 hr SRB assay, A549; format: cell-based; details: Homo sapiens, A549, 96 h, read-out: IC50, A549
[4] = tested on: F21T G4 versus calf thymus duplex DNA; experiment: Calf thymus DNA; format: binding, human; details: 1 µM compound, calf thymus DNA competitor
Outline: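 Competition version of the FRET melting assay. Dual-labelled F21T G4 is challenged with unlabelled calf thymus duplex DNA added at high duplex:G4 ratios. Test compound at 1 µM. Read-out is % retention of the F21T Tm shift.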

[5] = tested on: F21T (human telomeric 21-mer) G4; experiment: FRET G4 stabilisation; format: binding; details: ΔTm at 1 µM; triplicate, Esd ± 0.5 °C
Outline: (§1)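 96-well FRET melting assay using dual-labelled oligonucleotides: human telomeric 21-mer F21T and c-KIT2 G4s, plus T-loop duplex DNA. Test compound at 1 µM. Tm shift obtained by curve fitting to the melting data, from triplicate measurements, Esd ± 0.5 °C. n/a marks unsuccessful curve fitting.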

[6] = tested on: WI38 (non-transformed lung fibroblast cells); experiment: 96 hr SRB assay, WI38; format: cell-based; details: Homo sapiens, WI-38, 96 h, read-out: IC50, WI38
c-KIT2 G4 = experiment: FRET G4 stabilisation; format: binding; details: ΔTm at 1 µM; triplicate, Esd ± 0.5 °C
Outline: as §1

HSP90B promoter G4 = experiment: FRET G4 stabilisation; format: binding; details: ΔTm at 1 µM; triplicate, Esd ± 0.5 °C
[7] = tested on: duplex DNA sequence (T-loop); experiment: FRET melting assay, duplex DNA control; format: binding; details: ΔTm at 1 µM, Esd ± 0.5 °C
Outline: as §1

RCC4 (renal cancer) = experiment: 96 hr SRB assay, RCC4; format: cell-based; details: Homo sapiens, RCC4, 96 h, read-out: IC50, RCC4
[8] = tested on: Panc1 (pancreatic cancer); experiment: 96 hr SRB assay, Panc1; format: cell-based; details: Homo sapiens, PANC-1, 96 h, read-out: IC50, Panc1
MCF7 (breast cancer) = experiment: 96 hr SRB assay, MCF7; format: cell-based; details: Homo sapiens, MCF7, 96 h, read-out: IC50, MCF7
HSP90A promoter G4 = experiment: FRET G4 stabilisation; format: binding; details: ΔTm at 1 µM; triplicate, Esd ± 0.5 °C

## CN1CCN(CCCNc2cc3c4c(c(NCCCN5CCN(C)CC5)cc5c4c2C(=O)N(CCCN2CCOCC2)C5=O)C(=O)N(CCCN2CCOCC2)C3=O)CC1 [Compound 8, 4,9-bis((3-(4-methyl-piperazin-1-yl)propyl)amino)-2,7-bis(3-morpholinopropyl) benzo-[lmn] [3,8] phenanthroline-1,3,6,8(2H,7H)-tetraone]
[1]
  FRET G4 stabilization ΔTm, AR: 15.9 °C
[2]
  IC50: 11 nM
[3]
  IC50: 63 nM
786-O (renal cancer)
  IC50: 320 nM
A549 (lung cancer)
  IC50: 19 nM
[4]; G4:CT 1:1
  % retention of the F21T ΔTm, G4:CT 1:1: 100%
[4]; G4:CT 1:10
  % retention of the F21T ΔTm, G4:CT 1:10: 100%
[4]; G4:CT 1:300
  % retention of the F21T ΔTm, G4:CT 1:300: 27.2%
[5]
  FRET G4 stabilization ΔTm, F21T: 26.6 °C
[6]
  IC50: 230 nM
c-KIT2 G4
  FRET G4 stabilization ΔTm, c-KIT2: 22.0 °C
HSP90B promoter G4
  FRET G4 stabilization ΔTm, HSP-90B: 28.6 °C
[7]
  FRET ΔTm, T-loop duplex: 4.9 °C
RCC4 (renal cancer)
  IC50: 560 nM
[8]
  IC50: 3 nM
MCF7 (breast cancer)
  IC50: 70 nM
HSP90A promoter G4
  FRET G4 stabilization ΔTm, HSP-90A: 33.1 °C
